Results published in ChEMBL document CHEMBL1153167, “Gastroprotective flavonoid constituents from Oroxylum indicum Vent” (Bioorg Med Chem Lett, 2010).
Active and inactive are the calls of the source. The calls are words filed in the database; no cut-off is given here.

Assays:
Type in all cases: functional, organism-based
Design in all cases: dose 25 mg/kg
Rattus norvegicus [1] = assay: Gastroprotective activity against cold restraint-induced ulceritis in Wistar rat at 25 mg/kg, po pretreated before cold restraination measured after 2 hrs
Method in brief: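 After the oral dose, rats (six per group) were restrained at 4 °C for 2 h. The stomach was then opened along the greater curvature and severity was scored as mean ulcer index. Read-out is % protection, mean ± SD.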

Rattus norvegicus [2] = assay: Gastroprotective activity against aspirin-induced ulceritis in Wistar rat at 25 mg/kg, po pretreated 5 days before aspirin challenge measured after 24 hrs of fasting
Method in brief: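 Rats, six per group, were dosed with test sample for five days, then given aspirin 200 mg/kg body weight suspended in 1% Tween-80. They were fasted 24 h and killed by cervical dislocation. Stomachs were opened along the greater curvature, washed with lukewarm saline and scored for ulcer index under a dissecting microscope. Read-out is % protection, mean ± SD.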

Rattus norvegicus [3] = assay: Gastroprotective activity against pylorus ligation-induced ulcer in 48 hrs fasted Wistar rat at 25 mg/kg rat pretreated 1 hr before pylorus ligation measured after 4 hrs
Method in brief: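 Rats fasted 48 h, six per group, were dosed as a 1% Tween-80 suspension at 1 mL per rat. After 1 h the pylorus was ligated under anesthesia. Animals were killed 4 h after ligation for evaluation. Read-out is % protection, mean ± SD.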

Rattus norvegicus [4] = assay: Gastroprotective activity against ethanol-induced ulceritis in 48 hrs fasted Wistar rat at 25 mg/kg, po pretreated 1 hr before ethanol challenge followed by pylorus ligation measured after 4 hrs
Method in brief: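 Rats fasted 48 h, six per group, were dosed orally. Ethanol was given intragastrically 1 h later. One hour after the ethanol, the pylorus was ligated under anesthesia. Animals were killed 4 h after ligation and ulcers were indexed. Read-out is % protection, mean ± SD.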

Structure (SMILES) | Activity (Rattus norvegicus [1]) | Activity (Rattus norvegicus [2]) | Activity (Rattus norvegicus [3]) | Activity (Rattus norvegicus [4])
COc1c(O)cc2c(c1O)C(=O)C[C@@H](c1ccccc1)O2 | Active | Active | Active | Active
COc1c(O)cc2oc(-c3ccccc3)cc(=O)c2c1O | Active | Active | Active | Active
COc1cc(O)c2c(=O)cc(-c3ccccc3)oc2c1 | inactive | inactive | inactive | inactive
O=c1cc(-c2ccccc2)oc2cc(O)cc(O)c12 | Active | Active | Active | Active
COc1cc(O)c2c(=O)cc(-c3c(OC)cccc3O[C@H]3O[C@@H](CO)[C@H](O)[C@@H](O)[C@@H]3O)oc2c1 | inactive | inactive | inactive | inactive
COc1ccc(-c2cc(=O)c3c(O)cc(OC)cc3o2)cc1 | inactive | inactive | inactive | inactive
